We go through 30 compounds from ChEMBL document CHEMBL1127846, “Influence of amine substituents on 5-HT2A versus 5-HT2C binding of phenylalkyl- and indolylalkylamines” (J Med Chem, 1994).

For test [1], the target named is T1, 5-hydroxytryptamine receptor 2A (Homo sapiens, UniProt P28223). Description: Affinity against 5-hydroxytryptamine 2A receptor (K) labeled with [3H]ketanserin.
The target in test [2] is T1, 5-hydroxytryptamine receptor 2A. Put plainly: Affinity against 5-hydroxytryptamine 2A receptor (D) labeled with [125I]DOI.
Test [3] has as its target T2, 5-hydroxytryptamine receptor 2C (Rattus norvegicus, UniProt P08909).
T2 sequence (P08909 whole entry): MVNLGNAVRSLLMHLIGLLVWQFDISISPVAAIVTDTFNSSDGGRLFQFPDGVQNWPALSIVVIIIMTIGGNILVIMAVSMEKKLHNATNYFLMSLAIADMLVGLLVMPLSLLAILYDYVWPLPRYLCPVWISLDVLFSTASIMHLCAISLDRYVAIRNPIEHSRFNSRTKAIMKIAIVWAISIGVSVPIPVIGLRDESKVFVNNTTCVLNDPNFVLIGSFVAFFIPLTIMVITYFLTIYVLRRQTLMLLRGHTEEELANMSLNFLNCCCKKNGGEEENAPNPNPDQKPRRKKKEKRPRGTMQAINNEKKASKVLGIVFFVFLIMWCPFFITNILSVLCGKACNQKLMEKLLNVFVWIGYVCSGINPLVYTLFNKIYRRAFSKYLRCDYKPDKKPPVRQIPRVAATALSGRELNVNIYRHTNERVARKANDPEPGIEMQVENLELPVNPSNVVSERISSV
Description: Affinity against 5-hydroxytryptamine 2C receptor in J1 cells transfected with the rat 5-HT2C gene labeled with [3H]mesulergine. The format is cell-based. An outline of the steps: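 Homogenates of J1 cells carrying the rat 5-HT1C (5-HT2C) gene, labeled with [3H]mesulergine. Competing drug and radioligand incubated at 37 °C for 30 min, then filtered through glass-fiber filters and counted by liquid scintillation. Ki given as mean and SEM of at least two experiments, each done in triplicate.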

Test [4] is described as follows: Receptor selectivity [3H]- ketanserin-labeled receptors versus [125I]- DOI-labeled receptors.
Test [5] can be described thus: The compound evaluated for its receptor selectivity 5-HT2C receptors versus [125I]- DOI- labeled receptors.
Test [6] in a line: The compound evaluated for its receptor selectivity at [125I]- DOI- labeled receptors versus [3H]- ketanserin- labeled receptors,. In outline:
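[…] 5-HT2A receptors expressed in transfected GF6 cells, labeled in separate assays with [3H]ketanserin or [125I]DOI. Homogenates were incubated with radioligand and competing drug for 30 min at 37 °C, then filtered through glass-fiber filters and counted by liquid scintillation. Ki values are the mean and SEM of at least two experiments, each run in triplicate.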

T1 sequence (P28223 whole entry): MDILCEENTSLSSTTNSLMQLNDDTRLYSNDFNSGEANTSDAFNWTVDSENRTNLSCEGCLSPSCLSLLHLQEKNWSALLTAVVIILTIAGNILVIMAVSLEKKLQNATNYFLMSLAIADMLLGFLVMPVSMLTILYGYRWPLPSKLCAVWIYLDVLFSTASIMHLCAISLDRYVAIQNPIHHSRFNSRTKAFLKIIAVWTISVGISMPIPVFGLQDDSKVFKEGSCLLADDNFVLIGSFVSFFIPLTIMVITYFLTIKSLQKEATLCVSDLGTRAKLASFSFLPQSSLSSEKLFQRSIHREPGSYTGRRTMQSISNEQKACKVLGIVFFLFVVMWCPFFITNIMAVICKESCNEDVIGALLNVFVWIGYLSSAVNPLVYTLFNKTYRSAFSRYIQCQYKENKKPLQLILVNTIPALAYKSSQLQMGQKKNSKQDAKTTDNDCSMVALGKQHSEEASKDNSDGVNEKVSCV

In the case of `COc1cc(CCN)c(OC)cc1Br`, the Ki (commonly a measure of affinity in units of concentration, obtained from inhibition or displacement) in test [1] turned out to be 34 nM; in test [2] it was 1 nM.
Turning to `COc1cc(CCNCc2ccc(Br)cc2)c(OC)cc1Br`, the inhibition constant Ki amounted to 1.6 nM in test [1], 0.4 nM in test [2] and 48 nM in test [3]. Besides, the Ratio came out at 4 in test [4] and 120 in test [5].
Turning to `COc1ccc(CNCCc2c[nH]c3ccc(OC)cc23)cc1`, the inhibitory constant (Ki) in test [1] came out at 100 nM; in test [2], 16 nM; in test [3], 1180 nM. Also, the Ratio in test [4] stood at 6; in test [5], 74.
The corresponding values for `COc1ccc2[nH]cc(CCNCc3ccc(N)cc3)c2c1` are 475 nM, 105 nM, 6700 nM, 5 and 64.
For `COc1cc(CCNCc2ccc(C)cc2)c(OC)cc1Br`, the Ki turned out to be 23 nM in test [1], 14 nM in test [2] and 225 nM in test [3]. The results for the Ratio in test [4] and in test [5] were 2 and 16, respectively.
With `COc1cc(CCNCc2ccc(N)cc2)c(OC)cc1Br`, the inhibitory constant (Ki) in test [1] came to 50 nM; in test [2] it was 16 nM; in test [3] it was 1020 nM. The Ratio was 3 in test [4] and 64 in test [5].
Turning to `CNCCc1c[nH]c2ccc(OC)cc12`, the values for the Ki in test [1], in test [2] and in test [3] were 450 nM, 4.1 nM and 840 nM, respectively. Moreover, the Ratio in test [6] was 110.
Turning to `COc1ccc2[nH]cc(CCNCCCCc3ccccc3)c2c1`, the values for the inhibition constant (Ki) in test [1], in test [2] and in test [3] were 22 nM, 13 nM and 1500 nM, respectively. Moreover, the values for the Ratio in test [4] and in test [5] were 2 and 115, respectively.
The corresponding values for `COc1ccc2[nH]cc(CCNCc3ccc([N+](=O)[O-])cc3)c2c1` are 4260 nM, 140 nM, 9970 nM, 30 and 70.
On to `CCNCCc1c[nH]c2ccc(OC)cc12`, for which the inhibition constant (Ki) in test [1] is 930 nM; in test [2], 7.2 nM; in test [3], 2680 nM. The Ratio in test [6] was found to be 130.
As to `COc1ccc2[nH]cc(CCNCc3ccc(Br)cc3)c2c1`, the Ki in test [1] is 5.2 nM; in test [2] it was 0.1 nM; in test [3] it was 100 nM. The Ratio is 52 in test [4] and 1000 in test [5].
As to `COc1cc(CCNCc2ccc(F)cc2)c(OC)cc1Br`, the values for the Ki in test [1], in test [2] and in test [3] were 30 nM, 3.4 nM and 360 nM, respectively. In addition, the values for the Ratio in test [4] and in test [5] were 7 and 80, respectively.
As for `COc1cc(CCNCc2ccc([N+](=O)[O-])cc2)c(OC)cc1Br`, the Ki in test [1] stood at 290 nM; in test [2], 58 nM; in test [3] it was 1220 nM. Moreover, the Ratio in test [4] was 5; in test [5] it was 21.
For the compound `COc1ccc2[nH]cc(CCNCc3ccc(I)cc3)c2c1`, the Ki in test [1] is 400 nM; in test [2] it was 120 nM; in test [3], 1770 nM. The figures for the Ratio in test [4] and in test [5] were 3 and 15, respectively.
With `COc1cc(CCNCc2ccc(Cl)cc2)c(OC)cc1Br`, the Ki in test [1] was found to be 110 nM; in test [2] it was 15 nM; in test [3] it was 715 nM. For the same compound, the Ratio amounted to 7 in test [4] and 48 in test [5].
Turning to `CCNCCc1cc(OC)c(Br)cc1OC`, the inhibitory constant (Ki) was 330 nM in test [1], 40 nM in test [2] and 1930 nM in test [3]. Besides, the Ratio is 8 in test [4] and 48 in test [5].
The corresponding values for `COc1ccc2[nH]cc(CCNCc3ccc(C)cc3)c2c1` are 110 nM, 30 nM, 1230 nM, 4 and 40.
On to `COc1ccc(CNCCc2cc(OC)c(Br)cc2OC)cc1`, for which the results for the Ki in test [1], in test [2] and in test [3] were 16 nM, 13 nM and 215 nM, respectively. The Ratio in test [4] was 1; in test [5] it was 17.
Taken in the same sequence, the figures for `COc1cc(CCN(C)C)c(OC)cc1Br` were 420 nM, 16 nM, 480 nM, 26 and 30.
Taken in the same sequence, the figures for `COc1ccc2[nH]cc(CCNCCCc3ccccc3)c2c1` were 50 nM, 10 nM, 165 nM, 5 and 16.
Taken in the same sequence, the figures for `COc1cc(CCNCc2ccc(I)cc2)c(OC)cc1Br` were 22 nM, 0.4 nM, 165 nM, 55 and 410.
`COc1cc(CCN2CCCCC2)c(OC)cc1Br`: the results for the Ki in test [1], in test [2] and in test [3] were 895 nM, 154 nM and 2530 nM, respectively. For the same compound, the Ratio in test [4] came to 6; in test [5], 16.
Taken in the same sequence, the figures for `COc1cc(CCNCc2ccccc2)c(OC)cc1Br` were 16 nM, 0.3 nM, 90 nM, 53 and 300.
In the case of `COc1ccc2[nH]cc(CCN3CCCCC3)c2c1`, the inhibition constant Ki in test [1] was 160 nM; in test [2], 230 nM; in test [3] it was more than 10000 nM.
As to `COc1ccc2[nH]cc(CCNCc3ccccc3)c2c1`, the inhibition constant Ki in test [1] amounted to 55 nM; in test [2], 5.3 nM; in test [3] it was 370 nM. Further, the Ratio in test [4] was 10; in test [5], 70.
Regarding `COc1ccc2[nH]cc(CCNCc3ccc(F)cc3)c2c1`, the inhibitory constant (Ki) in test [1] came to 480 nM; in test [2], 40 nM; in test [3] it was 3530 nM. Moreover, the Ratio in test [4] was 10; in test [5] it was 88.
Turning to `CNCCc1cc(OC)c(Br)cc1OC`, the Ki was 380 nM in test [1], 2.9 nM in test [2] and 100 nM in test [3]. Moreover, the values for the Ratio in test [4] and in test [5] were 130 and 34, respectively.
The corresponding values for `COc1ccc2[nH]cc(CCNCc3ccc(Cl)cc3)c2c1` are 565 nM, 105 nM, 4390 nM, 5 and 42.
The corresponding values for `COc1cc(CCNCCCc2ccccc2)c(OC)cc1Br` are 84 nM, 23 nM, 310 nM, 4 and 13.
The corresponding values for `COc1cc(CCNCCCCc2ccccc2)c(OC)cc1Br` are 100 nM, 27 nM, 695 nM, 4 and 26.
